Source: ChEMBL document CHEMBL5579886, “Selective Degradation of MLK3 by a Novel CEP1347-VHL-02 PROTAC Compound Limits the Oncogenic Potential of TNBC” (J Med Chem, 2024)
Calls of active or inactive are those of the source. The calls are words filed in the database; no cut-off is given here.

Assays:
[1] = target: T1, von Hippel-Lindau disease tumor suppressor/Mitogen-activated protein kinase kinase kinase 10 (Homo sapiens) (UniProt Q02779+P40337); test: PROTAC activity at VHL/DOX-inducible MLK2 (unknown origin) overexpressed in human A-375 cells assessed as protein degradation at 0.1 to 5 uM incubated for 24 hrs by immunoblot analysis; format: cell-based; conditions: dose 0.1-5 µM
How it was run: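 A375 cells carried lentiviral DOX-inducible MLK1, MLK2 or MLK4 and were grown in RPMI-1640 with 10% FBS. Cells were seeded at 100 000/well and induced with 1 μg/mL DOX. After 24 h they were treated at 0.1–5 μM for 24 h, with DMSO as control. Levels were read by ECL immunoblot of RIPA lysates, with GAPDH or β-actin loading control.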

[2] = target: T2, von Hippel-Lindau disease tumor suppressor/Mitogen-activated protein kinase kinase kinase 11 (Homo sapiens, UniProt Q16584+P40337); test: PROTAC activity at VHL/DOX-inducible MLK3 (unknown origin) overexpressed in human HCC1806 cells assessed as protein degradation at 0.5 uM measured after 24 hrs by shotgun proteomic analysis; format: cell-based
How it was run: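 HCC1806 cells with DOX-inducible MLK3 were seeded at 150 000/well and induced with DOX for 24 h, then treated with 0.5 μM PROTAC or DMSO for 24 h. Total lysates were chloroform/methanol precipitated, reduced and alkylated with TCEP/CAA, and trypsin-digested at 37 °C overnight. Shotgun LC-MS/MS followed, with log2 fold change and t-test p-values (n = 3).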

[3] = target: T2, von Hippel-Lindau disease tumor suppressor/Mitogen-activated protein kinase kinase kinase 11; test: PROTAC activity at VHL/MLK3 in human MCF7 cells assessed as half life of protein degradation at 1 uM by Western blot analysis; format: cell-based
How it was run: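 Endogenous MLK3: cells seeded at 100 000/well, treated next day with 1 μM PROTAC for 4–48 h, DMSO control; immunoblot with GAPDH or β-actin loading control. Remaining MLK3 quantified over time and t1/2 derived.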

[4] = target: T2, von Hippel-Lindau disease tumor suppressor/Mitogen-activated protein kinase kinase kinase 11; test: PROTAC activity at VHL/MLK3 in human MCF7 cells assessed as protein degradation at 0.1 to 5 uM measured after 24 hrs by Western blot analysis relative to control; format: cell-based; conditions: dose 0.1-5 µM
How it was run: (§1)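 Endogenous MLK3: cells seeded at 100 000/well, treated next day for 24 h with PROTAC at 0.1–5 μM, DMSO control; immunoblot with GAPDH or β-actin loading control. Remaining MLK3 percentage plotted against concentration to derive DC50 and Dmax.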

[5] = target: T2, von Hippel-Lindau disease tumor suppressor/Mitogen-activated protein kinase kinase kinase 11; test: PROTAC activity at VHL/MLK3 in human MDA-MB-468 cells assessed as protein degradation at 0.1 to 5 uM measured after 24 hrs by Western blot analysis relative to control; format: cell-based; conditions: dose 0.1-5 µM; how it was run: as §1
[6] = target: T2, von Hippel-Lindau disease tumor suppressor/Mitogen-activated protein kinase kinase kinase 11; test: PROTAC activity at VHL/MLK3 in carfilzomib-treated human MCF7 cells assessed as protein degradation at 1 uM measured after 7 hrs by immunoblot analysis; format: cell-based
How it was run: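 MCF-7 and MDA-MB-468 cells were seeded at 100 000/well. The next day they were pretreated with 1 μM carfilzomib for 1 h, then treated with 1 μM PROTAC for 7 h, with DMSO as control. Endogenous MLK3 was measured by immunoblot of RIPA lysates.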

[7] = target: von Hippel-Lindau disease tumor suppressor/Mitogen-activated protein kinase kinase kinase 21 (Homo sapiens) (UniProt P40337+Q5TCX8); test: PROTAC activity at VHL/MLK4 in human MDA-MB-468 cells assessed as protein degradation at 1 uM incubated for 24 hrs by immunoblot analysis; format: cell-based
How it was run: (§2)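 Endogenous MLK1, MLK2 or MLK4 levels in MCF-7 and MDA-MB-468 cells. Cells were grown in high-glucose DMEM with 10% FBS, seeded at 100 000 cells/well and treated the next day for 24 h, with DMSO as control. Lysis was in RIPA with protease inhibitor, followed by 10% SDS-PAGE, nitrocellulose transfer and ECL immunoblot with GAPDH or β-actin as loading control.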

[8] = target: T1, von Hippel-Lindau disease tumor suppressor/Mitogen-activated protein kinase kinase kinase 10 (Homo sapiens); test: PROTAC activity at IAP/MLK2 in human MCF7 cells assessed as protein degradation at 1 uM incubated for 24 hrs by immunoblot analysis; format: cell-based; how it was run: as §2
[9] = target: von Hippel-Lindau disease tumor suppressor/Mitogen-activated protein kinase kinase kinase 9 (Homo sapiens) (UniProt P80192+P40337); test: PROTAC activity at IAP/MLK1 in human MDA-MB-468 cells assessed as protein degradation at 1 uM incubated for 24 hrs by immunoblot analysis; format: cell-based; how it was run: as §2
[10] = target: T1, von Hippel-Lindau disease tumor suppressor/Mitogen-activated protein kinase kinase kinase 10 (Homo sapiens); test: PROTAC activity at IAP/MLK2 in human MDA-MB-468 cells assessed as protein degradation at 1 uM incubated for 24 hrs by immunoblot analysis; format: cell-based; how it was run: as §2
[11] = tested on: MCF7; test: Effect on ERK pathway in human MCF7 cells at 1 uM measured after 24 hrs by immunoblot analysis; format: functional, cell-based
[12] = tested on: MDA-MB-468; test: Effect on ERK pathway in human MDA-MB-468 cells at 1 uM measured after 24 hrs by immunoblot analysis; format: functional, cell-based
[13] = target: T2, von Hippel-Lindau disease tumor suppressor/Mitogen-activated protein kinase kinase kinase 11; test: PROTAC activity at VHL/MLK3 in human MCF7 cells assessed as decrease in JNK pathway at 1 uM measured after 24 hrs by immunoblot analysis; format: cell-based
[14] = target: T2, von Hippel-Lindau disease tumor suppressor/Mitogen-activated protein kinase kinase kinase 11; test: PROTAC activity at VHL/MLK3 in human MDA-MB-468 cells assessed as decrease in JNK pathway at 1 uM measured after 24 hrs by immunoblot analysis; format: cell-based
[15] = tested on: MCF7; test: Inhibition of colony formation in human MCF7 cells at 1 uM incubated for 15 days by crystal violet staining based analysis; format: functional, cell-based; conditions: time 15.0 day
How it was run: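 5000 cells per 6 cm plate in triplicate with 1 μM PROTAC or DMSO, medium changed every 5 days; colonies stained with crystal violet after 14–15 days. Three independent experiments, mean ± SD, unpaired t-test against control.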

[16] = tested on: MDA-MB-468; test: Inhibition of colony formation in human MDA-MB-468 cells harboring siMLK3 by crystal violet staining based analysis; format: functional, cell-based
How it was run: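 MCF-7 or MDA-MB-468 seeded at 10 000 cells/well, transfected next day with MAP3K11 SMARTpool siRNA or nontargeting control siRNA; crystal violet staining 7 days after transfection. Knockdown confirmed by immunoblot.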

[17] = tested on: MCF7; test: Growth inhibition of human MCF7 cell spheroids in low-attachment surface at 1 uM incubated for 10 days; format: functional, cell-based; conditions: time 10.0 day
How it was run: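 Cells grown 10 days in low-attachment surface plates in medium containing 1 μM PROTAC or DMSO; spheroid growth assessed.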

[18] = tested on: MDA-MB-468; test: Induction of apoptosis in human MDA-MB-468 cells at 1 uM measured after 48 hrs by Annexin V-FITC/PI staining based flow cytometry; format: functional, cell-based
How it was run: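 Cells seeded at 50 000/well, treated 48 h with 1 μM PROTAC or DMSO; cells plus supernatant stained with Alexa Fluor488 Annexin V for 30 min at room temperature in the dark, PI added 5 min before flow cytometry. At least three repeats.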

[19] = target: T2, von Hippel-Lindau disease tumor suppressor/Mitogen-activated protein kinase kinase kinase 11; test: PROTAC activity at VHL/MLK3 in human MDA-MB-468 cells assessed as protein degradation at 1 uM measured after 24 hrs by immunoblot analysis

T1 sequence (P40337 whole entry, looked up): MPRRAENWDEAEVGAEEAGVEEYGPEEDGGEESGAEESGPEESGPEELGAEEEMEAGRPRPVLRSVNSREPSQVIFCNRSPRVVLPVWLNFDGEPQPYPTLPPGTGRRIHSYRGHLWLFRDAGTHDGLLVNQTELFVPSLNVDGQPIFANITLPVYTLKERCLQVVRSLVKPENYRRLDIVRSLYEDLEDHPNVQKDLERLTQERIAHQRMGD
T1 sequence (Q02779 whole entry, looked up): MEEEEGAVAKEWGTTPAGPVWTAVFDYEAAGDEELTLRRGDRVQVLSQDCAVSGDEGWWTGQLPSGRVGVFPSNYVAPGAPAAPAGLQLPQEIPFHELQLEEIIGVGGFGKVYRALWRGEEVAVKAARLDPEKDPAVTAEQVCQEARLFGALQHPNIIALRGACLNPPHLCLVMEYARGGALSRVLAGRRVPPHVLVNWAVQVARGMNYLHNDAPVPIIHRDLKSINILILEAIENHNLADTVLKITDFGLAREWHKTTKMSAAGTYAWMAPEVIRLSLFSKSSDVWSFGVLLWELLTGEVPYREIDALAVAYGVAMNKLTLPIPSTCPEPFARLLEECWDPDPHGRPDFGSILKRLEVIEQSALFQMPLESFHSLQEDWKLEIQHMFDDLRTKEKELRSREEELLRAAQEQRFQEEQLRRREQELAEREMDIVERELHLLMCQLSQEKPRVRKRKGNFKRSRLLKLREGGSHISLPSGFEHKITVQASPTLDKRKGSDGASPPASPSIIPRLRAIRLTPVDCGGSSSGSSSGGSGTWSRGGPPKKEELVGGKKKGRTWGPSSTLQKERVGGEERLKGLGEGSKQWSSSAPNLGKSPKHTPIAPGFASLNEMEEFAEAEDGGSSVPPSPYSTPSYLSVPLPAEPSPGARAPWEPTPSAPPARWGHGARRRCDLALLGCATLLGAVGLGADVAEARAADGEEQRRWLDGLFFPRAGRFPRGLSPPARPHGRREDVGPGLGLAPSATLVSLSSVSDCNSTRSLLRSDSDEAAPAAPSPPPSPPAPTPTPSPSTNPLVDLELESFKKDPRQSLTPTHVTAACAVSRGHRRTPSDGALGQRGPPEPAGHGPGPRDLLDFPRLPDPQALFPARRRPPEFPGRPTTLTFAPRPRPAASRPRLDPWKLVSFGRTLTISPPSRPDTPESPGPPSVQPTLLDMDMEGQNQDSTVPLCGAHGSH
T2 sequence (P40337 whole entry, looked up): as the sequence (P40337 whole entry, looked up) above
T2 sequence (Q16584 whole entry, looked up): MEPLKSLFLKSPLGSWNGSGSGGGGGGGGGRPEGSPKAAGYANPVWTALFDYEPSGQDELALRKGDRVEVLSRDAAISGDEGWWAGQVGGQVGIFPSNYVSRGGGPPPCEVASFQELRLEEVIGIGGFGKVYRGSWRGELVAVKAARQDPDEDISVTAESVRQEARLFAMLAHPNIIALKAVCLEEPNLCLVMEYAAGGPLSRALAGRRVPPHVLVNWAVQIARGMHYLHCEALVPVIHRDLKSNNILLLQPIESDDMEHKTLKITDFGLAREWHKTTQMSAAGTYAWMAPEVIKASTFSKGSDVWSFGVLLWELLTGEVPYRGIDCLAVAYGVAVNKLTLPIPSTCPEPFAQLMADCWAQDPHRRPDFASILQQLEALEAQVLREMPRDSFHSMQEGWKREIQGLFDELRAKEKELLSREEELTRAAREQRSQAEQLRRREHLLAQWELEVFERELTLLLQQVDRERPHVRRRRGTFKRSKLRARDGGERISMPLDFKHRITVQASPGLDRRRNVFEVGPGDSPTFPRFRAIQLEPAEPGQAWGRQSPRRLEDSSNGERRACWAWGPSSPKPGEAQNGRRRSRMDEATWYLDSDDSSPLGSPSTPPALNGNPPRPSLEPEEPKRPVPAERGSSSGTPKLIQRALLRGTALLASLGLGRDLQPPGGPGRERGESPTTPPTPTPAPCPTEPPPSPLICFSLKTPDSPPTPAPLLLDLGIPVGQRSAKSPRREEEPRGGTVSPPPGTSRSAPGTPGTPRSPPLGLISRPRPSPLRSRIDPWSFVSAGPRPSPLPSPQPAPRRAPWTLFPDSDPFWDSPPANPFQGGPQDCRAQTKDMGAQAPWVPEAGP
Sequence of von Hippel-Lindau disease tumor suppressor/Mitogen-activated protein kinase kinase kinase 21 (Homo sapiens) (P40337 whole entry, looked up): as the sequence (P40337 whole entry, looked up) above
Sequence of von Hippel-Lindau disease tumor suppressor/Mitogen-activated protein kinase kinase kinase 21 (Homo sapiens) (Q5TCX8 whole entry, looked up): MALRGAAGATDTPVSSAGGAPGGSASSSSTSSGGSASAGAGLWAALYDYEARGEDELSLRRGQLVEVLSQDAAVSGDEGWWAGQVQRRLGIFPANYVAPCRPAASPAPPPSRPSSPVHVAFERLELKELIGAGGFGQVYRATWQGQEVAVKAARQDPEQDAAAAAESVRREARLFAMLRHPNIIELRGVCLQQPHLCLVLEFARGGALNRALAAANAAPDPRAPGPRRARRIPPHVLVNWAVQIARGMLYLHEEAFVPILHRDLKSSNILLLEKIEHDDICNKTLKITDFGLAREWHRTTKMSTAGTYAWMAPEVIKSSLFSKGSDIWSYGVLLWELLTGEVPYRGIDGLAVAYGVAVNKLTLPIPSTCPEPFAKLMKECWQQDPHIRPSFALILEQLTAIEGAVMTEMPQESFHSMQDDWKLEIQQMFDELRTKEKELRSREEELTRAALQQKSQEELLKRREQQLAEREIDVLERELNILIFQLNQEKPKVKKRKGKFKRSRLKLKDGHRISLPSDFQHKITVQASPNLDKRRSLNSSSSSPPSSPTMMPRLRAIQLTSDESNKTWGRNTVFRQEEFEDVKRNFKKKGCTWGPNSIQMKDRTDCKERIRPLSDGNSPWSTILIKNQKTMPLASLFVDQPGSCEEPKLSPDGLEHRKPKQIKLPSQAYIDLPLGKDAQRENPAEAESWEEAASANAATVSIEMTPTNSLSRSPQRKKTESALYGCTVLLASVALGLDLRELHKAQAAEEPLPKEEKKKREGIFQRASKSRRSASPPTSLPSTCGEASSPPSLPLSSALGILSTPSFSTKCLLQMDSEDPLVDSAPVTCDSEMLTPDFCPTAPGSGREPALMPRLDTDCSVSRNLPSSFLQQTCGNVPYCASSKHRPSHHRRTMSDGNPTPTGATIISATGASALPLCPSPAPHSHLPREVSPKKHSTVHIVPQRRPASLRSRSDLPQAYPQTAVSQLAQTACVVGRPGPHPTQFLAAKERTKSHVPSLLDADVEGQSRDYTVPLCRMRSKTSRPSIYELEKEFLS
Sequence of von Hippel-Lindau disease tumor suppressor/Mitogen-activated protein kinase kinase kinase 9 (Homo sapiens) (P40337 whole entry, looked up): as the sequence (P40337 whole entry, looked up) above
Sequence of von Hippel-Lindau disease tumor suppressor/Mitogen-activated protein kinase kinase kinase 9 (Homo sapiens) (P80192 whole entry, looked up): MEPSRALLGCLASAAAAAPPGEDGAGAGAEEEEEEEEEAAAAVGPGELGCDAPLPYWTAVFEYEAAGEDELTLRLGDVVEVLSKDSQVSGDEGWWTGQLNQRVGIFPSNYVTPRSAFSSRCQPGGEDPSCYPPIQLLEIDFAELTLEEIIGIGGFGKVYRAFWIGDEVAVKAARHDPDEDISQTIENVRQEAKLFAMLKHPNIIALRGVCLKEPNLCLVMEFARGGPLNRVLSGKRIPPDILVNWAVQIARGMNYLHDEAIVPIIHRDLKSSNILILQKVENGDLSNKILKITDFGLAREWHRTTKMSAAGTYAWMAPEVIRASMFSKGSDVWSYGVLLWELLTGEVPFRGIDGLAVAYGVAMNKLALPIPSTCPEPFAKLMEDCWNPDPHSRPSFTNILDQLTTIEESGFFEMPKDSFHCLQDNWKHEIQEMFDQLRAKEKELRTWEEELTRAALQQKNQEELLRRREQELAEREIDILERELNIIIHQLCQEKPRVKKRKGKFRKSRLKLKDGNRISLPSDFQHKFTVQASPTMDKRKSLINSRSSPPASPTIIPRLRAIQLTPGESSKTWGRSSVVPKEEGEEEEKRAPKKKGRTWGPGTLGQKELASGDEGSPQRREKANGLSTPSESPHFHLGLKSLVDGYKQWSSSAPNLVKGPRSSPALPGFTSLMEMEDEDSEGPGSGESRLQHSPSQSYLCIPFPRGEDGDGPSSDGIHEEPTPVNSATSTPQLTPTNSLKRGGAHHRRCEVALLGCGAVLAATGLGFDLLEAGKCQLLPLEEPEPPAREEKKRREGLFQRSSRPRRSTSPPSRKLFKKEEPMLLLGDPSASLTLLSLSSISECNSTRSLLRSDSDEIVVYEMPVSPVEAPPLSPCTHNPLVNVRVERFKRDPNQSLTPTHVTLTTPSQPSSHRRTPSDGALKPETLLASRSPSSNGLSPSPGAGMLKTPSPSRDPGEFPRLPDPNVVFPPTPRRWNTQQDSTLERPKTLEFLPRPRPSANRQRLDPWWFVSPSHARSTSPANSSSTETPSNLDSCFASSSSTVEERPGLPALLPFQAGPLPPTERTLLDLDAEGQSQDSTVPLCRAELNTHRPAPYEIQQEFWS

CCSCc1ccc2c(c1)c1c3c(c4c5cc(CSCC)ccc5n5c4c1n2[C@H]1C[C@](O)(C(=O)NCCOCCOCCOCC(=O)N[C@H](C(=O)N2C[C@H](O)C[C@H]2C(=O)N[C@@H](C)c2ccc(-c4scnc4C)cc2)C(C)(C)C)[C@]5(C)O1)CNC3=O
Activity [1]: inactive
Activity [2]: Active
T1/2 [3]: 2.5 h
Emax [4]: 77%
Emax [5]: 63%
Activity [6]: inactive
Activity [7]: inactive
Activity [8]: inactive
Activity [9]: inactive
Activity [10]: inactive
Activity [11]: inactive
Activity [12]: inactive
Activity [13]: Active
Activity [14]: Active
inhibition [15]: inactive
inhibition [16]: Active
growth inhibition (GI) [17]: inactive
Activity [18]: Active
Activity [19]: Active
